From PubChem
Shown is part of a subset that was picked to be rich in hits.
Yeast lifespan up – compounds extending yeast replicative lifespan, primary screen, S. cerevisiae, OD615; S. cerevisiae growth with nicotinamide; deaD strain in restrictive glucose medium; inhibition of the nicotinamide effect, % at 10 µM; AID 775, 2007; actives 0.68% (n = 130,000);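 active = inhibition above a set limit, placed 3 SD over the median of all compounds, cut at about 26% in these data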;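 note: 0% = nicotinamide-treated wells and 100% = cells grown without nicotinamide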
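assay system = DeaD-strain S. cerevisiae | measured by = absorbance at 615 nm | probe or stimulus = nicotinamide 1.5 mM | buffer or medium = CSMM-D glucose medium, restrictive | times = 48 h at 30 °C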
Yeast growth inh – growth inhibitors of yeast BB579 in restrictive medium, primary screen, yeast lifespan-shortening project, S. cerevisiae; inhibition, % at 10 µM; OD615, 48 h; actives 0.51% (n = 140,000); AID 804, 2007;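 active = inhibition above a set limit, 3 SD over the mean compound inhibition, cut at about 44% in these data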
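System: DeaD yeast strain BB579; buffer or medium: CSMM-D dextrose restrictive medium; technique: OD at 615 nm; schedule: 4 h cell preincubation, 48 h compound exposure, 30 °C humidified; doses: single 10 µM dose; controls: amphotericin B 10 µg/mL, positive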
PostGolgi yeast – phenotypic screen on post-Golgi transport, primary screen | inhibition, % at 10 µM | actives 0.9% (n = 98,000) | AID 739, 2007 | post-Golgi transport phenotypic cell assay;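 note: yeast cells grown in 1536-well plates; yeast grown about 18 h at 30C before absorbance read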
PostGolgi ctrl – growth inhibition of yeast control strain, primary screen, counter-screen for post-Golgi transport modulator project; inhibition, % at 10 µM; efflux-deficient yeast background strain, growth absorbance A615, 16 h; actives 5% (n = 98,000)
An asterisk follows results filed as active; / = no result given. Cut-off read from the data, not from the text of the source, unless noted: active = inhibition above about 30%; inactive = the rest.

SMILES	Yeast lifespan up	Yeast growth inh	PostGolgi yeast	PostGolgi ctrl
CC1(C)N=C(c2ccc(Cl)cc2)C(=O)N1	-6	-70	8	1
O=C(C[n+]1cc2ccccc2c2ccccc21)c1ccccc1	-1	-23	-1	33*
CC(C)OC(=O)c1cccnc1SCc1cc(=O)n2ccccc2n1	1	-24	30*	30
O=S(=O)(Nc1ccccc1)c1ccc(Oc2ncc(C(F)(F)F)cc2Cl)cc1	-3	-75	12	59*
CCCCOc1ccc(/C=C/C(=O)OCC(=O)N2CC(=O)Nc3ccccc32)cc1OCC	0	-10	/	/
C=CCn1c(CCCNC(=O)C(C)(C)C)nc2ccccc21	-4	40	2	30*
Cc1ccc(S(=O)(=O)N(C)C)cc1NC(=O)COC(=O)/C(=C/c1ccc(F)cc1)c1cccs1	19	-7	/	/
Oc1ccc(Br)cc1-c1nc2cnccn2c1NC1CCCCC1	-11	-36	29	86*
CN1CCc2c(C#N)c(N3CCCCC3)nc(NCc3ccccc3)c2C1	-18	-33	27	48*
CCCCOc1ccc(C(=O)N2CC(C)OC(C)C2)cc1 (centres undefined)	-14	-43	1	5
Cc1cc(/C=N/NC(=O)c2cccc([N+](=O)[O-])c2)c(C)n1-c1ccc(Cl)cc1Cl	-32	-40	34*	14
Nc1ccc(Oc2ccc3nc(-c4ccccc4)c(-c4ccc([N+](=O)[O-])cc4)nc3c2)cc1	-8	-94	37*	19
COc1ccc(CN2C(=O)/C(=C/c3ccncc3)SC2=S)cc1	48*	-33	/	/
c1ccc(CSc2nnc(-c3cccnc3)o2)cc1	/	15	/	/
O=C1NN=C(c2ccc(Cl)cc2)CC1c1cccc(Cl)c1 (centres undefined)	-3	-39	12	46*
NCCc1ccc(O)c(O)c1	2	-5	/	/
CN1CCN(C(=O)c2ccc(COc3ccc(Cl)cc3Cl)cc2)CC1	-14	-10	-8	6
CCn1c(=O)c2c(nc3n2CCCN3CCc2ccccc2)n(C)c1=O	-8	-28	3	12
Cc1ccccc1Cn1nc(C)c(NC(=O)c2noc3c2CCc2ccccc2-3)c1C	-6	4	25	38*
O=C(CCC(=O)OCC(=O)c1ccc(Br)cc1)NC1CCCCC1	-12	-21	-4	37*
CSc1ncc(Cl)c(C(=O)Nc2nnc(SC)s2)n1	-12	-9	-8	29
COc1ccc(CC(=O)NC2CCN(CC(=O)Nc3ccc4c(c3)OCCO4)CC2)cc1OC	-12	-44	-8	37*
O=C(c1sc2cc(F)ccc2c1Cl)N1CCN(c2ccccc2)CC1	-2	-58	/	/
Cc1ccc(S(=O)(=O)N(CC(=O)Nc2ccc(Cl)c([N+](=O)[O-])c2)C2CCCCC2)cc1	-2	-44	/	/
Cc1ccc(NC(=O)c2cc([N+](=O)[O-])ccc2NCc2cccnc2)cc1	-6	-27	-4	5
SMILES	Yeast lifespan up	Yeast growth inh	PostGolgi yeast	PostGolgi ctrl
Cc1cccc(C(=O)N2CCN(c3ccc([N+](=O)[O-])c(NCc4ccco4)c3)CC2)c1	-15	-7	-1	39*
Cn1c(=O)n(C/C=C/c2ccccc2)c(=O)c2c1nc1n2CCCN1c1ccc(F)cc1	-6	3	2	31*
COc1ccc(S(=O)(=O)N2CCOCC2)cc1Cl	0	2	-7	1
CCCCn1nnnc1SCC(=O)N1CCOCC1	-8	-13	4	0
Cc1occc1C(=O)Nc1ccccc1C(=O)O	19	-19	17	6
CCCC1=C(C(=O)OCC)C(c2ccc(OC)c(CSc3ccccn3)c2)C(C#N)=C(N)O1 (centres undefined)	0	-38	/	/
c1ccc(CSc2nnc(-c3ccco3)n2Cc2ccco2)cc1	-4	-64	21	23
CCCc1nc(NCc2ccccn2)c2nnn(Cc3ccccc3F)c2n1	-16	-1	4	100*
O=[N+]([O-])c1ccc(/C=N/Nc2nc(-c3ccccc3)c3cc(Br)ccc3n2)o1	-11	-26	9	64*
CCOC(=O)N1CCC2(CC1)CC(=O)c1c(ccc3oc(C(=O)O)c(C)c13)O2	-7	-45	0	9
CCN(Cc1ccccc1)C(c1cc2ccc(C)cc2[nH]c1=O)c1nnnn1CCOC (centres undefined)	-13	-13	-5	-2
O=C(NCc1ccc2c(c1)OCO2)c1ccncc1	-1	-3	-11	3
O=C(Nc1nnc(-c2ccc3c(c2)CCCC3)o1)c1ccc(Cl)cc1Cl	-9	-19	85*	30
CCCn1c(-c2ccccc2)nc2c(=O)n(C)c(=O)[nH]c21	-14	-23	3	36*
Cc1nc2ccccc2c2nc3ccccc3n12	-19	92*	2	8
O=C(Nc1cccc(F)c1)N1CC=C(c2ccc(Cl)cc2)CC1	-12	-50	22	41*
Cc1ccnc(NC(NC(=O)C(C)C)(C(F)(F)F)C(F)(F)F)c1	2	-24	/	/
O=P(COc1ccccc1)(c1ccccc1)c1ccccc1	-3	-25	0	8
COC(=O)c1ccc(NC(=O)CN2CCN(c3ccc(Cl)cc3)CC2)cc1	-5	-40	44*	16
Cc1ccc(-c2nn(-c3cc(Cl)ccc3[N+](=O)[O-])c(=O)c3ccccc23)cc1	-5	-10	-1	37*
Cc1ccc(NC(=O)CN(C)C(=O)CSc2nc3ccccc3c(=O)n2Cc2ccco2)cc1	-9	-26	5	9
O=C(/C=C/c1cccs1)c1ccc(Br)cc1	-33	-32	0	3
O=C(c1noc2c1CCCC2)N1CCN(c2ccc(F)cc2)CC1	-14	-39	4	34*
Nc1nn(S(=O)(=O)c2cccc3nsnc23)cc1-c1ccc(Br)cc1	-13	-40	79*	72*
Brc1cccc(-c2n[nH]c(-c3ccccc3)n2)c1	-23	-11	11	43*
SMILES	Yeast lifespan up	Yeast growth inh	PostGolgi yeast	PostGolgi ctrl
Cc1ccc(OCc2n[nH]c(=S)n2C2CCCCC2)cc1	3	-23	-2	41*
O=C(NCc1cccnc1)c1cccc2c1C(=O)N(C1CCCCC1)C2	52*	-44	-7	4
COc1ccc(OC)c(C2=NOC(C(=O)NCc3ccco3)C2)c1 (centres undefined)	-14	-55	-9	11
COc1ccc(OC)c(CN2CCN(C(=O)c3cccs3)CC2)c1	3	-52	5	2
CCCCn1c(SCC(=O)c2ccccc2)nc2c1c(=O)[nH]c(=O)n2C	26	-86	-8	5
CC12c3ccccc3C(c3ccccc31)C1C(=O)N(c3cccnc3)C(=O)C12 (centres undefined)	-2	-5	/	/
COC(=O)C(NC(=O)c1ccc(Cl)cc1)(Nc1nc(C)cs1)C(F)(F)F (centres undefined)	-9	-12	-13	19
O=C(c1ccc(COc2ccccc2Cl)o1)N1CCN(c2ccccc2)CC1	-5	-17	-12	46*
Cc1nnc(SCc2nc(N)nc(Nc3ccccc3)n2)s1	-19	2	-13	-3
c1ccc(-c2cc(-c3nn4c(-c5ccco5)nnc4s3)c3ccccc3n2)cc1	-11	-37	-4	38*
Cc1nc2c(C(=O)NCc3ccco3)cnn2c(C)c1Cc1ccc(F)cc1Cl	-12	-28	3	18
Cc1cccc2sc(NC(=O)CCNS(=O)(=O)c3cccs3)nc12	-17	-41	-1	9
